A selection: hits, their analogues and other compounds. The true share with any hit is near 3.1%.
OX1R antag-1 = blocks the human orexin 1 receptor | inhibition, % at 6.6 µM | actives 1.8% (n = 330,000) | OX1R-expressing cells, FRET antagonist read-out | O43613; in the data active = inhibition mostly above about 38%, no sharp cut-off; inactive = mostly below about 40%
GPR7 antagonist = human neuropeptides B/W receptor 1 antagonism | P48145 | GPR7-expressing cells, fluorescence antagonist assay | inhibition, % at 4.4 µM | actives 1.1% (n = 290,000); in the data active = inhibition above about 16%, passing the limit was not always enough;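 note: cells stimulated with the agonist NPW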
OX1R antag-2 = blocks the human orexin 1 receptor. O43613. CHO/OX1R cells, Fluo-8 calcium fluorescence, orexin A. inhibition, % at 5 µM. actives 0.43% (n = 330,000). AID 434989;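 active = inhibition above its plate's threshold, mean inhibition of all tested compounds on the plate plus 3 SD, cut at about 37% in these data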
CHO parental Ca = counter-screen for OX1R antagonists: effect in parental CHO cells; parental CHO-K1, ATP-induced calcium, Fluo-8 fluorescence; inhibition, % at 5.6 µM; actives 0.63% (n = 330,000); AID 463079;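 active = inhibition above that plate's mean sample inhibition plus 3 SD, cut at about 26% in these data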
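Material: parental CHO cells / Compound: single nominal dose of 5.6 µM per compound / Signal: Fluo-8 fluorescence / Replicates: singlicate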
GalR3 antagonist = antagonists of human GalR3; O60755; HEK293 GalR3-CNG cAMP membrane potential fluorescence; galR3 body fused to GalR1 C-terminus; inhibition, % at 3 µM; actives 0.44% (n = 360,000); AID 651719;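 active = inhibition above the screen-wide average plus 3 SD, cut at about 13% in these data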;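 note: forskolin and galanin both at EC90 stimulate the cells; cAMP rise reported by CNG channel membrane potential dye signal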
Target sequence (O60755 1-299 limits assumed): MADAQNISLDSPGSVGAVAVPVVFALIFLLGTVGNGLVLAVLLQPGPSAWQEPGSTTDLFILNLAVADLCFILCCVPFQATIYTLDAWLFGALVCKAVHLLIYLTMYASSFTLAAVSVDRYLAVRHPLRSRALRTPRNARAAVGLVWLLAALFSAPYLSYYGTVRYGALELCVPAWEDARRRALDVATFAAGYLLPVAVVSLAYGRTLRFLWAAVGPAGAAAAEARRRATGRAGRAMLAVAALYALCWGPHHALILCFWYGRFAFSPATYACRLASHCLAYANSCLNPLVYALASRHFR
GPR7 antag cf = confirmation of human GPR7 antagonists; shares compounds with GPR7 antagonist; GPR7-expressing cells, calcium fluorescence antagonist mode; inhibition, % at 4.4 µM; actives 52% (n = 2,400); in the data active = inhibition above about 24%;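 note: stimulated with the GPR7 agonist NPW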
MCHR1 antagonist = counter-screen for GPR7 antagonists: antagonists of human MCHR1; shares compounds with GPR7 antagonist; MCHR1-expressing cells, fluorescence antagonist assay; inhibition, % at 4.4 µM; actives 62% (n = 2,400); AID 2148; in the data active = inhibition above about 22%
Each line names hits and unclear results; the compound was inactive in the other large screens (follow-up assays come after a bar, where shown).

COC(=O)C1=C(C)N(C)C(=NCc2ccc3c(c2)OCO3)NC1c1cccc(Cl)c1 (stereo not drawn)	none (no result: OX1R antag-1, GPR7 antagonist, OX1R antag-2, CHO parental Ca)
Cc1ccc(S(=O)(=O)NN=Cc2ccccc2Cl)cc1	none (no result: OX1R antag-1, GPR7 antagonist, OX1R antag-2, CHO parental Ca)
Cc1c(Cl)ccc2c(C(=O)NCCN3CCCCC3)cc(-c3ccccn3)nc12	none
O=c1c2ccccc2n(CC(O)CN2CCOCC2)c2ccccc12 (stereo not drawn)	GPR7 antagonist 42.1 | GPR7 antag cf inactive | MCHR1 antagonist inactive
CCc1ccc(OCC(=O)Nc2ccc3c(c2)COC3=O)cc1	GPR7 antagonist 36 | GPR7 antag cf inactive | MCHR1 antagonist 37
CCOC(=O)[C@H]1[C@H]2COc3ccc(Br)cc3[C@H]2N2C(=O)CN(Cc3ccc(Cl)cc3)C(=O)[C@@]12C	none (no result: OX1R antag-1, GPR7 antagonist, OX1R antag-2, CHO parental Ca)
Nc1c(C(=O)NCc2ccc3c(c2)OCO3)c2nc3ccccc3nc2n1CCCN1CCOCC1	GPR7 antagonist 22.5, CHO parental Ca 33.5 | GPR7 antag cf 48.8 | MCHR1 antagonist 51.5
CCc1ccccc1NC(=O)CSc1nc2ccccc2nc1N1CCOCC1	GPR7 antagonist 26.4 (no result: GalR3 antagonist) | GPR7 antag cf 34.2 | MCHR1 antagonist 31.3
O=C(c1ccccc1)N(Cc1cccc(Br)c1)C1CCS(=O)(=O)C1 (stereo not drawn)	GPR7 antagonist 35.1 | GPR7 antag cf inactive | MCHR1 antagonist inactive
CC(NCCCOc1cccc2ccccc12)c1ccccc1 (stereo not drawn)	GPR7 antagonist 24.6 | GPR7 antag cf 56.5 | MCHR1 antagonist 49.8
Cc1ccc(S(=O)(=O)N(C)Cc2ccc(-c3nnco3)cc2)cc1	GPR7 antagonist 26.5 | GPR7 antag cf 46.9 | MCHR1 antagonist 41.8
Cc1ccc(N(C(=O)c2csnn2)C(C(=O)NC2CCCC2)c2ccncc2)c(C)c1 (stereo not drawn)	GPR7 antagonist 41 | GPR7 antag cf inactive | MCHR1 antagonist inactive
Cc1cccc2sc(N(CCCN(C)C)C(=O)CCc3ccccc3)nc12	GPR7 antagonist 22.9 | GPR7 antag cf 60.6 | MCHR1 antagonist 56.0
C=CCN=C1NC(c2ccccc2)C(C(=O)OC)=C(C)N1C (stereo not drawn)	none (no result: OX1R antag-1, GPR7 antagonist, OX1R antag-2, CHO parental Ca)
COc1ccccc1C(=O)Nc1c(C(=O)N(CCN(C)C)Cc2ccco2)oc2ccccc12	GPR7 antagonist 29.3 | GPR7 antag cf 48.4 | MCHR1 antagonist 62.1
COc1ccc2oc(C(=O)OC(C)C(=O)NCc3ccccc3)c(C)c2c1 (stereo not drawn)	none (no result: GPR7 antagonist)
COc1ccccc1CNC(=O)c1c(N)n(CCCN2CCOCC2)c2nc3ccccc3nc12	none (no result: OX1R antag-1, OX1R antag-2, CHO parental Ca)
Cc1cc(Nc2ccc(Cl)c(C(F)(F)F)c2)cc(=O)n1-c1ccc(Cl)c(C(F)(F)F)c1	none (no result: OX1R antag-1, GPR7 antagonist, OX1R antag-2, CHO parental Ca)
CCCCN1CC(COCc2ccccc2)Oc2cccc(N3CCCCC3)c2S1(=O)=O (stereo not drawn)	none (no result: OX1R antag-1, GPR7 antagonist, OX1R antag-2, CHO parental Ca)
O=C(C1CC1)N1CCN(c2nc3ccccc3s2)CC1	none
CC(C)(CNC(=O)c1cccc(S(=O)(=O)N2CCCCC2)c1)N1CCOCC1	none (no result: OX1R antag-1, GPR7 antagonist, OX1R antag-2, CHO parental Ca)
COC(=O)c1ccc(CSCc2ccc(C#N)cc2)cc1	GPR7 antagonist 48.0 (no result: GalR3 antagonist) | GPR7 antag cf 54.6 | MCHR1 antagonist 56.1
CCN(CC)S(=O)(=O)c1ccc(N2CCCC2)c(NC(=O)Cc2c(F)cccc2Cl)c1	GPR7 antagonist 30.9 | GPR7 antag cf 43.9 | MCHR1 antagonist 40.8
O=C(NCCO)c1cccc(-c2cnc3cccnn23)c1	none (no result: OX1R antag-1, GPR7 antagonist, OX1R antag-2, CHO parental Ca)
CCN(CC(=O)Nc1c(F)cccc1F)C(=O)c1cc(S(=O)(=O)N(CC)CC)ccc1N1CCCCC1	GPR7 antagonist 28.9 | GPR7 antag cf 31.9 | MCHR1 antagonist 25.8
Cc1cccc2sc(N(CCCN(C)C)C(=O)c3nc4ccccc4s3)nc12	none
Cc1cc(C)c2cc(C#N)c(NCCNC(=O)c3ccccn3)nc2c1	none (no result: OX1R antag-1, GPR7 antagonist, OX1R antag-2, CHO parental Ca)
COc1cccc(CNCCc2c[nH]c3ccccc23)c1OCc1ccc(F)cc1	GPR7 antagonist 25 | GPR7 antag cf 46 | MCHR1 antagonist 65
Cn1nc(-c2ccc(NCCO)c([N+](=O)[O-])c2)c2ccccc2c1=O	none
